Results published in ChEMBL document CHEMBL1121847, “Synthesis of thyrotropin-releasing hormone analogues with selective central nervous system effects” (J Med Chem, 1981).

Tests used:
[1] = test system: Rattus norvegicus; assay: Compound was evaluated in vivo for its ability to stimulate release of [125I]-labeled T3 and T4 after administration of varying doses; format: functional
Summary of the method: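 Varying doses of analogue were given in vivo, with ¹²⁵I-labeled T₃ and T₄ measured afterwards. Potency is expressed relative to TRH.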

[2] = species on record: Rattus norvegicus; assay: CNS activity was measured by the ability to restore the anticonvulsant effect of methazolamide in reserpine treated rats; format: functional; set-up: unit not given beside the values
Summary of the method: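 Rats pretreated with reserpine received varying doses of analogue, and the read-out was restoration of methazolamide's anticonvulsant activity. Potency is expressed relative to TRH.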

[3] = Acid dissociation constant was measured; format: ADME

Row | SMILES | pKa [3] | Hormonal activity [1] | CNS activity [2]
1 | NC(=O)[C@@H]1CSCN1C(=O)[C@H](Cc1c[nH]cn1)NC(=O)[C@@H]1CCCC(=O)N1 [listing 2 of 2 here] |  | 1 | 35
2 | COC(=O)[C@@H]1CCCCN1C(=O)[C@H](Cc1c[nH]cn1)NC(=O)[C@@H]1CCC(=O)N1 [listing 1 of 2 here] | 6.18 |  | 
3 | COC(=O)[C@@H]1CCCCN1C(=O)[C@H](Cc1c[nH]cn1)NC(=O)[C@@H]1CCC(=O)N1 [listing 2 of 2 here] |  | 0.2 | 1
4 | COC(=O)[C@@H]1CCCCN1C(=O)[C@H](Cc1c[nH]cn1)NC(=O)[C@@H]1CCCC(=O)N1 |  | 0.02 | 0.9

Continued, in another order:

Row | pKa [3] | SMILES | Hormonal activity [1] | CNS activity [2]
5 | 6.18 | NC(=O)[C@@H]1CCCN1C(=O)[C@H](Cc1c[nH]cn1)NC(=O)[C@@H]1CCCC(=O)N1 | 1 | 4
6 | 6.1 | NC(=O)[C@@H]1CSCN1C(=O)[C@H](Cc1c[nH]cn1)NC(=O)[C@@H]1CCCC(=O)N1 [listing 1 of 2 here] |  | 
